Screening data from PubChem BioAssay.
Sampled rows, rich in hits. Any-hit rate of the full collection: about 2.3%.
TRPC4 block: blocks the mouse TRPC4 cation channel. HEK293 TRPC4beta/mu-opioid, DAMGO-evoked Fluo4 calcium flux; hits give low values. B-score at 10 µM. 300,000 tested, 0.39% active. AID 2247;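 active means B-score over 3 SD under the library average, no early fluorescence shift, positive overall ratio signal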
Target sequence (Q9QUQ5 whole entry, looked up): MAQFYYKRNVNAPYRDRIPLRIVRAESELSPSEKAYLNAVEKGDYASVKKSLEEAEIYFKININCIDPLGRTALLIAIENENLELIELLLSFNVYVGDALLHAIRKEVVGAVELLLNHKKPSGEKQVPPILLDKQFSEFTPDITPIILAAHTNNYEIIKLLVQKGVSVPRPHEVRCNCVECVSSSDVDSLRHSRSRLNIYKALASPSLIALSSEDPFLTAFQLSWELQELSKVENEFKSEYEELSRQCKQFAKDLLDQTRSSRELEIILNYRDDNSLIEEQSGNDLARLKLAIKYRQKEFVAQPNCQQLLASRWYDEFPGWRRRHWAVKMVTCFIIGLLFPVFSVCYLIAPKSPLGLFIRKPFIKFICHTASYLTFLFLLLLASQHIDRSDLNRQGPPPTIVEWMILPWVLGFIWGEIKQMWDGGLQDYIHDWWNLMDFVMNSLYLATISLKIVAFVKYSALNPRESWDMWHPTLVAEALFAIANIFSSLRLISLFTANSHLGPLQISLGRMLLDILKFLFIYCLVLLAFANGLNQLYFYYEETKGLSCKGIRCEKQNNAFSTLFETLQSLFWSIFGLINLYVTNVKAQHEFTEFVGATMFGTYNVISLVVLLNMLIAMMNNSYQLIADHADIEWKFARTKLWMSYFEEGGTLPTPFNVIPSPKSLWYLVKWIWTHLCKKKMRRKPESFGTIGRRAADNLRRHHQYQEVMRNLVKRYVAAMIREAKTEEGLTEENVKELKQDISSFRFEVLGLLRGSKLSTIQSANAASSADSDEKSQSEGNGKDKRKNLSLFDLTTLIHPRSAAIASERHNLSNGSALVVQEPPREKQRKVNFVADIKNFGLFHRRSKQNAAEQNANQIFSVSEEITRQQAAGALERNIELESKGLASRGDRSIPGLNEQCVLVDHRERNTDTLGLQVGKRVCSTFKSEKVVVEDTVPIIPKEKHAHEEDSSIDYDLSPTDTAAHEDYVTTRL
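Signal: kinetic Fluo4 fluorescence imaging of calcium influx. Material: stable TRPC4beta/mu-opioid receptor HEK293 cells. Probe or stimulus: DAMGO in two steps, submaximal then maximal.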
TRPC6 act: mouse TRPC6 channel activation; HEK293-TRPC6 membrane potential dye fluorescence; hits give high values; B-score at 10 µM; 310,000 tested, 0.13% active; AID 2550;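 active means B-score of the integrated fluorescence ratio above library mean plus 3 SD, and starting fluorescence ratio within library mean plus 5 SD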;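 further: higher score means more depolarization so channel activation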
TRPC4 agonist: opens the mouse TRPC4 cation channel; Q9QUQ5; B-score at 10 µM; HEK293 TRPC4beta/mu-opioid, Fluo4 calcium fluorescence; hits give high values; 310,000 tested, 0.49% active;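 active means B-score above 5 SD of library B-scores, and initial fluorescence ratio not above library mean plus 5 SD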;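 further: positive B-score marks a calcium rise read as TRPC4 activation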
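Material: TRPC4beta and mu-opioid receptor HEK293 stable cells | Incubation: 45 min room-temperature Fluo4 loading, 110 s read | Detection: Kinetic Fluo4 calcium fluorescence | Measure: Integrated baseline-normalised fluorescence ratio, converted to per-well B score | Benchmarks: Low control buffer alone, high control maximal DAMGO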
TRPC4 potent: allosterically enhances the mouse TRPC4 cation channel; HEK293 TRPC4beta/mu-opioid, DAMGO EC20, Fluo-4 Ca2+ flux; hits give high values; B-score at 10 µM; 310,000 tested, 0.42% active;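 active means B-score of calcium response area above 5 SD of library B-scores, with initial fluorescence ratio within 5 SD of library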;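 further: B-score of integrated fluorescence ratio over time as area under calcium response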
TRPC6 inh: inhibitors of mouse TRPC6 channel. 310,000 tested, 1.1% active. Q61143. B-score at 10 µM. AID 2553. HEK293-TRPC6, membrane potential dye, ACh-evoked depolarization; hits give low values;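 active means B-score under library mean minus 3 SD, initial fluorescence not abnormally high, positive integrated signal ratio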;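 further: B-score derived from integrated fluorescence ratio over the kinetic read; more negative B-score means stronger inhibition of depolarization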
Numbers without * were called inactive; i = inactive.

SMILES	TRPC4 block	TRPC6 act	TRPC4 agonist	TRPC4 potent	TRPC6 inh
CCN(CC)CCCNCC(=O)Nc1ccc(OC)c(Cl)c1	i	i	65*	i	i
Fc1cccc(Cl)c1C1Nc2cccc3cccc(c23)N1	i	i	i	i	i
CCOC(=O)C1(Cc2cccc(F)c2)CCN(Cc2c(C)nn(CC)c2C)CC1	-6*	i	i	i	i
COc1cccc(CNC(=O)CCC2CCCN(c3cc(C)nc(N(C)C)n3)C2)c1 (stereo not drawn)	-6*	i	i	i	i
CCOC(=O)c1c(S(=O)(=O)Nc2ccc(F)cc2Cl)c(C)n(C)c1C	i	i	i	i	i
COCCNc1cc(C)nc2cc(-c3ccc(C)cc3)nn12	i	i	i	i	i
C[C@@H](C(=O)N[C@@H](Cc1c[nH]c2ccccc12)C(=O)O)n1nnc2ccccc2c1=O	i	i	i	i	i
NC(N)=NN=C1CCCCCCCCCCC1	i	i	49*	i	i
COc1ccc(CCn2c(C)cc(C(=O)CSc3nnnn3-c3ccccc3)c2C)cc1	i	i	i	i	i
COc1ccc(C(=O)C2CCCN(Cc3cccn3-c3nccs3)C2)cc1F (stereo not drawn)	i	i	i	i	i
Oc1c(Br)cc(Br)c(/C=N/n2c(-c3ccccc3)n[nH]c2=S)c1Br	i	i	i	28*	i
NC(=O)c1nsc(C(=O)N(Cc2ccco2)C(C(=O)NCc2ccccc2)c2ccc(O)cc2)c1N (stereo not drawn)	-8*	i	i	i	i
c1ccc2c3c([nH]c2c1)CCNC3	i	i	i	24*	i
S=c1[nH]nc(-c2ccncc2)n1/N=C/c1cn(-c2ccccc2)nc1-c1ccccc1	i	i	i	13*	i
CCCc1cc(=O)[nH]c2nnc(SCC(=O)NCc3ccc4c(c3)OCO4)n12	i	i	i	i	i
CC1=NOC(=O)/C1=C/c1ccc(N(C)C)cc1	i	i	i	i	i
Cc1ccc(-n2cc(CNC(C)Cn3cncn3)c(-c3ccc(F)cc3)n2)cc1 (stereo not drawn)	i	i	64*	i	i
Cc1ccc(OCCn2ccnc2)c([N+](=O)[O-])c1	i	i	i	i	i
Cc1ccc(Cn2c(=N)c(C(=O)NC3CCCC3)cc3c(=O)n4ccccc4nc32)cc1	i	i	66*	78*	i
CC(C)(C)C(=O)N1CCC(O)(CS(=O)(=O)c2ccc(Cl)c(Cl)c2)CC1	i	i	i	i	i
CCN(CC)CC#CCC(O)(c1ccccc1)c1ccccc1	i	i	i	i	i
CC(C)NC(=O)COc1ccc2c(c1)C(=O)CC(C)(C)O2	i	i	i	i	i
C/C(=N\Nc1ccc2nncn2n1)c1ccco1	i	i	i	i	i
CC1(C)CC(NC(=O)c2ccncc2)CC(C)(C)N1O	i	i	79*	i	i
CCCCN(CC)CCCNC(=O)CN1C(=O)CSc2ccc(S(=O)(=O)N3CCOCC3)cc21	i	i	55*	i	i
SMILES	TRPC4 block	TRPC6 act	TRPC4 agonist	TRPC4 potent	TRPC6 inh
COc1cc(/C=C2\SC(N3CCC(C)CC3)=NC2=O)ccc1O	-6*	i	i	i	i
O=[N+]([O-])c1ccc(N2CCCC2)nc1N1CCCC1	i	i	144*	i	i
COc1ccc(CN=C2NN=C(c3ccc(Cl)cc3)CS2)cc1	-6*	i	i	i	i
Cc1cc(C)n(CCC(=O)N2c3ccccc3CC2C)n1 (stereo not drawn)	i	i	i	i	i
CCCCN(C)CCNC(=O)c1cc2c(-c3cccc(OC)c3)nn(C)c2s1	i	i	i	25*	i
Cc1cc(N2CCCCC2)nc2ccccc12	-6*	i	i	i	i
Cc1csc2c(N3CCN(C(=O)c4ccc(C(C)(C)C)cc4)CC3)ncnc12	i	i	67*	i	i
CC1Cc2ccccc2N1C(=O)CSc1nc2c(c(=O)n(C)c(=O)n2C)n1Cc1ccc(F)cc1 (stereo not drawn)	i	i	i	49*	i
Cc1ccc(C)c(N2C(=O)CC(Cc3ccccc3)C2=O)c1 (stereo not drawn)	i	i	i	i	i
N#Cc1c2n(c3c(N)ncnc13)CCCCC2	i	i	i	i	i
Cc1ccc(C(=O)O/N=C(\N)Cc2cccs2)c(Cl)c1	i	i	i	i	i
COCCn1c(SCc2ccccc2F)nc2ccccc2c1=O	-6*	i	i	i	i
O=c1ccc(-c2ccc(S(=O)(=O)Nc3ccc(F)cc3)o2)n[nH]1	i	i	i	i	i
COCCN1C(=O)N[C@@H](c2ccccc2)[C@@H](C(=O)OC)[C@H]1C	i	i	i	i	i
N=c1ccn(Cc2ccc(Cl)c(Cl)c2)cc1	i	i	61*	i	i
CSc1nsc(NC(=O)Cc2ccccc2)n1	-6*	i	i	i	i
CC(=O)NC(=S)NNC(=O)CCc1ccccc1	i	i	i	i	i
O=C(COc1ccc(Cl)cc1Cl)N1CCN(c2ccccn2)CC1	i	i	i	i	i
CC1=NN(C(=O)COc2ccc(C)c(C)c2)C(O)(c2ccc(Cl)cc2)C1 (stereo not drawn)	i	i	i	22*	i
CCOC(=O)c1c(C)n(C)c2ccc(OCC(O)CNCCc3ccccc3)cc12 (stereo not drawn)	i	i	i	21*	i
CNC(=O)c1ccc(Nc2nnc(-c3ccc(O)cc3)c3ccccc23)cc1	i	i	i	i	i
OCC1(CCc2ccccc2)CCN(Cc2cc(Cl)ccc2O)CC1	-7*	i	i	i	i
Cc1ccccc1Cn1ccc(NC(=O)c2cnn3cccnc23)n1	i	i	i	i	i
COc1ccc(C(=O)C2CCCN(Cc3ccc(Sc4nncn4C)o3)C2)cc1F (stereo not drawn)	i	i	131*	i	i
